4 compounds from ChEMBL document CHEMBL1144140, “Diterpenes from the fruits of Vitex rotundifolia” (J Nat Prod, 1999) can be followed below.

Common to all, as to format: functional
Assay [1] is described as follows: Antioxidant activity at 0.5 mM by ferric-thiocyanate method. Summed up: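 Linoleic acid peroxidation (ferric thiocyanate): sample (final 0.5 mM) with linoleic acid in EtOH/0.05 M phosphate buffer pH 7.0, kept dark at 40 °C for 5 days; aliquot diluted in 75% EtOH, ammonium thiocyanate and ferrous chloride in HCl added, absorbance at 500 nm read at 3 min. Control lacked compound; alpha-tocopherol and BHA standards.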

The test system of assay [2] is Radical scavenging activity. Nature of the assay: Antioxidant activity assessed as DPPH radical scavenging activity at 20 uM after 30 mins. Summed up:
(§1)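 DPPH scavenging: test sample in EtOH added to 0.1 M acetic acid buffer pH 5.5 plus 0.5 mM DPPH EtOH solution (stock); stood 30 min at room temperature; absorbance read at 517 nm, activity given as change in optical density. Standards alpha-tocopherol and L-cysteine.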

For assay [3], the system named is Radical scavenging activity. Nature of the assay: Antioxidant activity assessed as DPPH radical scavenging activity at 40 uM after 30 mins. Summed up:
as §1
A general note: The DPPH test is a chemical assay of radical scavenging.

Assay [4] relates to Radical scavenging activity. Nature of the assay: Antioxidant activity assessed as DPPH radical scavenging activity at 80 uM after 30 mins. Summed up:
as §1

The subject of assay [5] is Radical scavenging activity. Put plainly: Antioxidant activity assessed as DPPH radical scavenging activity at 10 uM after 30 mins. In outline: as §1

SMILES strings stand for the structures. The source made the active and inactive calls. No cut-off for these calls is given here.

As to `COc1ccc(O)c(C(C)(C)C)c1.COc1ccc(O)cc1C(C)(C)C`, in assay [1], the result was Active.

`CC(C)c1cc2c(cc1O)[C@@]1(C)CCCC(C)(C)[C@@H]1CC2`: in assay [1], the result was Active. The deltaA amounted to 0.081 in assay [2], 0.153 in assay [3] and 0.255 in assay [4].

As to `Cc1c(C)c2c(c(C)c1O)CC[C@@](C)(CCC[C@H](C)CCC[C@H](C)CCCC(C)C)O2`, the values for the deltaA in assay [2], in assay [3] and in assay [5] were 0.471, 0.934 and 0.252, respectively.

As for `N[C@@H](CS)C(=O)O`, the deltaA amounted to 0.161 in assay [2], 0.355 in assay [3] and 0.754 in assay [4].
